Source: ChEMBL document CHEMBL4627320, “Discovery of CRBN E3 Ligase Modulator CC-92480 for the Treatment of Relapsed and Refractory Multiple Myeloma” (J Med Chem, 2020)
pEC50, pIC50: −log10 of the molar value. Values after ≈ are worked out from the molar mass of the structure shown. Active and inactive are the calls of the source. The rule behind the calls is not given here.

How the values were obtained:
[1] = species on record: Homo sapiens; experiment: Induction of apoptosis in lenalidomide-resistant human H929-R10-1 cells assessed as caspase3 induction at 1 uM measured over 150 hrs by live cell imaging analysis; format: functional
How it was run: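 Lenalidomide-refractory H929 R10-1 cells were treated at concentrations from 1 nM to 1 μM. Caspase-3 induction was quantified by live-cell imaging over 150 h.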

[2] = species on record: Homo sapiens; experiment: Induction of apoptosis in lenalidomide-resistant human H929-R10-1 cells assessed as increase in cleaved caspase1 level at 1 to 100 nM after 72 hrs by Western blot analysis; format: functional
How it was run: (§1)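 H929 R10-1 cells treated with DMSO or compound (1–100 nM) for 72 h, washed in PBS, lysed in NP-40/Tris pH 8 buffer with protease and phosphatase inhibitors; clarified lysates immunoblotted for p27, cleaved caspase-1, -3, -7 and cleaved PARP, with β-tubulin, using fluorescent secondary antibodies.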

[3] = species on record: Homo sapiens; experiment: Induction of apoptosis in lenalidomide-resistant human H929-R10-1 cells assessed as p27 stabilization at 1 to 100 nM after 72 hrs by Western blot analysis; format: functional; how it was run: as §1
[4] = species on record: Homo sapiens; experiment: Induction of apoptosis in lenalidomide-resistant human H929-R10-1 cells assessed as increase in cleaved PARP level after 72 hrs by Western blot analysis; format: functional; how it was run: as §1
[5] = species on record: Homo sapiens; experiment: (§2) Antiproliferative activity against lenalidomide-resistant human H929-R10-1 cells incubated for 5 days by CellTiter-Glo assay; format: functional
How it was run: (§3)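 H929 R10-1 cells kept in log phase at 37°C, 5% CO₂, and plated at 5000 cells/well. Compounds were added as 10-point duplicate curves starting at 10µM with 1:3 dilutions, in 0.1% DMSO, final volume 40µl. Plates were incubated for 5 days. Viability was read by CellTiter-Glo luminescence after 1 h at room temperature in the dark. IC50 is the mean of ≥3 separate determinations.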

[6] = species on record: Homo sapiens; experiment: Induction of apoptosis in lenalidomide-resistant human H929-R10-1 cells assessed as increase in cleaved caspase3 level at 1 to 100 nM after 72 hrs by Western blot analysis; format: functional; how it was run: as §1
[7] = species on record: Homo sapiens; experiment: Induction of apoptosis in lenalidomide-resistant human H929-R10-1 cells assessed as increase in cleaved caspase7 level at 1 to 100 nM after 72 hrs by Western blot analysis; format: functional; how it was run: as §1
[8] = biological target: Protein cereblon/Zinc finger protein Aiolos (Homo sapiens, UniProt Q96SW2+Q9UKT9); experiment: Induction of CRBN-mediated pLOC-ePL-tagged aiolos (unknown origin) degradation in human DF15 cells assessed as minimum protein remaining incubated for 4 hrs by luminescence based beta-galactosidase enzyme fragmentation complementation assay; format: cell-based
[9] = biological target: D(2) dopamine receptor (Rattus norvegicus) (UniProt P61169); experiment: In vivo agonist activity at D2S in rat assessed as suppression of gut motility administered daily for 7 days; format: functional, organism-based
[10] = as §2; format: functional; conditions: 120 h; how it was run: as §3
[11] = biological target: Adrenergic receptor alpha-1 (Homo sapiens) (UniProt P35348+P25100+P35368); experiment: Inhibition of adrenergic receptor alpha1 (unknown origin) at 10 uM relative to control; format: protein assay
[12] = biological target: T1, D(2) dopamine receptor (Homo sapiens, UniProt P14416); experiment: Inhibition of D2S (unknown origin) at 10 uM relative to control
[13] = biological target: T1, D(2) dopamine receptor; experiment: Agonist activity at D2S (unknown origin)
[14] = system: PBMC; experiment: Cytotoxicity against PBMC (unknown origin); format: cell-based
[15] = biological target: Protein cereblon/DNA damage-binding protein 1 (Homo sapiens, UniProt Q96SW2); experiment: Displacement of Cy5-conjugated CELMoD from N-terminal 6-His tagged CRBN (1 to 442 residues) (unknown origin)/DDB1 (1 to 1140 residues) (unknown origin) incubated for 10 mins by FRET assay; format: protein assay
[16] = biological target: Protein cereblon/Eukaryotic peptide chain release factor GTP-binding subunit ERF3A (Homo sapiens, UniProt P15170+Q96SW2); experiment: Induction of CRBN-mediated pLOC-ePL-tagged GSPT1 (unknown origin) degradation in human DF15 cells assessed as minimum protein remaining incubated for 4 hrs by luminescence based beta-galactosidase enzyme fragmentation complementation assay; format: cell-based
[17] = Tmax in Sprague-Dawley rat at 10 mg/kg, po; format: ADME, organism-based; conditions: in vivo
How it was run: (§4)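 Sprague-Dawley rats given 10 mg/kg orally as a suspension in 0.5% CMC / 0.25% Tween-80 / water; plasma exposure followed.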

[18] = AUC (0 to infinity) in monkey at 3 mg/kg, po; format: ADME, organism-based, Macaca mulatta; design: dose 3 mg/kg, route oral, time infinity; conditions: rhesus monkey, in vivo
[19] = Metabolic stability in rat liver S9 fraction assessed as parent compound remaining after 60 mins; format: ADME, subcellular; conditions: read-out: Stability
How it was run: (§5)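 Compound incubated with human or rat liver S9 fraction; percent parent remaining at 60 min.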

[20] = Metabolic stability in human liver S9 fraction assessed as parent compound remaining after 60 mins; format: ADME, subcellular; conditions: read-out: Stability; how it was run: as §5
[21] = Clearance in Sprague-Dawley rat at 2 mg/kg, iv; format: ADME, organism-based; conditions: in vivo
[22] = Drug metabolism in assay cell medium assessed as compound racemization measured within 24 hrs; format: physicochemical
How it was run: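 Compound held in the same cell medium used for the H929 R10-1 antiproliferation assay; enantiomer levels followed by chiral monitoring over 24 h.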

[23] = Antitumor activity against human NCI-H929-1051 cells xenografted in CB17 SCID mouse assessed as reduction in tumor volume at 10 mg/kg, po qd for 21 days measured post last dose by caliper method relative to control; format: functional; design: scale not given: the % may be the effect or the level left
How it was run: (§6)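 Female CB17 SCID mice, 6-8 weeks old, were inoculated subcutaneously with 10×10⁶ NCI-H929-1051 cells, which had been expanded in 10 μM lenalidomide. At about 150 mm³ the mice were randomized (n=8-10/group) and dosed orally once daily for 21 days, with a vehicle control group. Tumors were measured by caliper twice weekly and volume was taken as width²×length/2. Final volumes were taken after the last dose. Data are mean ± SEM.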

[24] = AUC (0 to infinity) in Sprague-Dawley rat at 10 mg/kg, po; format: ADME, organism-based; design: dose 10 mg/kg, route oral, time infinity; conditions: in vivo; how it was run: as §4
[25] = Solubility of the compound at pH 5; format: physicochemical; conditions: buffer
[26] = Cmax in monkey at 3 mg/kg, po; format: ADME, organism-based, Macaca mulatta; design: dose 3 mg/kg, route oral; conditions: rhesus monkey, in vivo
[27] = species on record: Homo sapiens; experiment: Induction of apoptosis in lenalidomide-resistant human H929-R10-1 cells assessed as caspase3 induction at 1 nM measured over 150 hrs by live cell imaging analysis; format: functional
How it was run: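 Lenalidomide-refractory H929 R10-1 cells treated at 1 nM to 1 μM; caspase-3 induction quantified by live cell imaging over 150 h.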

[28] = Oral bioavailability in Sprague-Dawley rat at 10 mg/kg; format: ADME, organism-based; conditions: in vivo; how it was run: as §4
[29] = Antitumor activity against human NCI-H929-1051 cells xenografted in CB17 SCID mouse assessed as reduction in tumor volume at 3 mg/kg, po qd for 21 days measured post last dose by caliper method relative to control; format: functional; design: scale not given: the % may be the effect or the level left; how it was run: as §6
[30] = Antitumor activity against human NCI-H929-1051 cells xenografted in CB17 SCID mouse assessed as reduction in tumor volume at 1 mg/kg, po qd for 21 days measured post last dose by caliper method relative to control; format: functional; design: scale not given: the % may be the effect or the level left; how it was run: as §6
[31] = Efflux ratio of permeability across apical to basolateral side in human Caco2 cells; format: ADME, cell-based; conditions: Caco-2
[32] = Cmax in Sprague-Dawley rat at 10 mg/kg, po; format: ADME, organism-based; design: dose 10 mg/kg, route oral; conditions: in vivo; how it was run: as §4
[33] = Drug metabolism in monkey assessed as compound racemization at 3 mg/kg, po relative to compound AUC; format: ADME, organism-based, Macaca mulatta; conditions: rhesus monkey, in vivo

| Compound | Activity [2] | Activity [3] | Activity [4] | Activity [6] | Activity [7] | pEC50 [8] | Activity [9] | pIC50 [10] | inhibition [11] | inhibition [12] | pEC50 [13] | pIC50 [15] | AUC(0-inf) [18] | Drug metabolism [22] | AUC(0-inf) [24] | Cmax [26] | Cmax [32] | also measured |
| --- | --- | --- | --- | --- | --- | --- | --- | --- | --- | --- | --- | --- | --- | --- | --- | --- | --- | --- |
| Nc1cccc2c1C(=O)N(C1CCC(=O)NC1=O)C2=O (stereo unspecified) | inactive | inactive | inactive | inactive | inactive |  |  |  |  |  |  |  |  |  |  |  |  | Activity [1]: Active; Activity [5]: inactive |
| N#Cc1ccc(N2CCN(Cc3ccc(COc4cccc5c4CN(C4CCC(=O)NC4=O)C5=O)cc3)CC2)c(F)c1 (stereo unspecified) |  |  |  |  |  | 10.00 | inactive | 8.77 | 67% | 54.5% | < 5.00 |  |  |  |  |  |  |  |
| O=C1CCC(N2Cc3c(OCc4ccc(CN5CCN(c6ccc(F)cc6F)CC5)cc4)cccc3C2=O)C(=O)N1 (racemic) |  |  |  |  |  | 10.00 | Active | 8.77 | 102% | 99.1% | 7.80 | 6.30 to 7.26 |  |  |  |  |  | Activity [14]: Non-Toxic; pEC50 [16]: < 5.00 |
| N#Cc1ccc(N2CCN(Cc3ccc(COc4cccc5c4CN([C@H]4CCC(=O)NC4=O)C5=O)cc3)CC2)c(F)c1 [MEZIGDOMIDE] | Active | Active | Active | Active | Active |  |  |  |  |  |  | 7.52 | 1100 nM·h | Metabolite_Detected | 16400 nM·h | 0.22 µM | 3.2 µM | Tmax [17]: 48 min; remaining at 1 h [19]: 100%; remaining at 1 h [20]: 99%; clearance [21]: 0.408 L/h/kg; Activity [23]: 85.7%; solubility [25]: 0.09 mg/mL (≈ 159 µM); Activity [27]: Active; bioavailability [28]: 38%; Activity [29]: 83.8%; Activity [30]: 75.3%; efflux ratio [31]: 1 |
| N#Cc1ccc(N2CCN(Cc3ccc(COc4cccc5c4CN([C@@H]4CCC(=O)NC4=O)C5=O)cc3)CC2)c(F)c1 |  |  |  |  |  |  |  |  |  |  |  | 5.35 | 100 nM·h | Metabolite_Detected | 500 nM·h | 0.016 µM | 0.06 µM | Drug metabolism [33]: < 9% |
